From ChEMBL document CHEMBL3593206, “SAR Studies of Exosite-Binding Substrate-Selective Inhibitors of A Disintegrin And Metalloprotease 17 (ADAM17) and Application as Selective in Vitro Probes” (J Med Chem, 2015)
Values belong to the molecule of their own block, whether it stands above or below them.

Experiments:
[1] = target: T1, Disintegrin and metalloproteinase domain-containing protein 10 (Homo sapiens, UniProt O14672); test: Inhibition of ADAM10 (unknown origin) preincubated for 30 mins followed by substrate addition measured every 30 mins for 2 hrs by fluorescence assay
T1 sequence (O14672 whole entry): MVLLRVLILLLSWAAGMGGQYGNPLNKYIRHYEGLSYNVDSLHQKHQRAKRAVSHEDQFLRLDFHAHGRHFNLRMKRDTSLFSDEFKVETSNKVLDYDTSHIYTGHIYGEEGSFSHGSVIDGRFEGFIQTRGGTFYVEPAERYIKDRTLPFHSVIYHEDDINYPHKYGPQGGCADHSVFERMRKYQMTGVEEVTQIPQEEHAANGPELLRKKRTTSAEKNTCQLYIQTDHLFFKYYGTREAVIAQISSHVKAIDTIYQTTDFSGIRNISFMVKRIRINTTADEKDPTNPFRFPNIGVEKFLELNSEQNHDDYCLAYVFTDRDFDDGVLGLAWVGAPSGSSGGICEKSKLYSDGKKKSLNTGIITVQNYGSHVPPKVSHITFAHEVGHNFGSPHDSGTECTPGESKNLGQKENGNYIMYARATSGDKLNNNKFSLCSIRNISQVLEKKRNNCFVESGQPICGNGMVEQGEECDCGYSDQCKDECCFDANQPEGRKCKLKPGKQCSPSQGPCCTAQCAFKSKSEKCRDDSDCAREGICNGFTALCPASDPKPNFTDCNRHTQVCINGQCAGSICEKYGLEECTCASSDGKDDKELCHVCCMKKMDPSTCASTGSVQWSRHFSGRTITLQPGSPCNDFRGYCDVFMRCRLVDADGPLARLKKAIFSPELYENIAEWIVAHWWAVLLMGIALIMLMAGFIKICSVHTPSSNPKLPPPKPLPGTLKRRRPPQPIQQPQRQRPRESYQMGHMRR
Method in brief: (§1)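 Enzyme at 30 nM (3× solution) in 10 mM Hepes, 0.001% Brij-35, pH 7.5. Inhibitor series of 10 points, 1:3, from 300 μM, preincubated 30 min at RT. Glycosylated substrate added from a 30 μM 3× solution. Fluorescence (ex 360/em 460 nm) read every 30 min for 2 h. Inhibition taken from hydrolysis rates against substrate-only and substrate-plus-enzyme wells.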

[2] = target: T2, Disintegrin and metalloproteinase domain-containing protein 17 (Homo sapiens, UniProt P78536); test: Inhibition of ADAM17 (unknown origin) preincubated for 30 mins followed by substrate addition measured every 30 mins for 2 hrs by fluorescence assay; method in brief: as §1
T2 sequence (P78536 whole entry, the tested form may be a part): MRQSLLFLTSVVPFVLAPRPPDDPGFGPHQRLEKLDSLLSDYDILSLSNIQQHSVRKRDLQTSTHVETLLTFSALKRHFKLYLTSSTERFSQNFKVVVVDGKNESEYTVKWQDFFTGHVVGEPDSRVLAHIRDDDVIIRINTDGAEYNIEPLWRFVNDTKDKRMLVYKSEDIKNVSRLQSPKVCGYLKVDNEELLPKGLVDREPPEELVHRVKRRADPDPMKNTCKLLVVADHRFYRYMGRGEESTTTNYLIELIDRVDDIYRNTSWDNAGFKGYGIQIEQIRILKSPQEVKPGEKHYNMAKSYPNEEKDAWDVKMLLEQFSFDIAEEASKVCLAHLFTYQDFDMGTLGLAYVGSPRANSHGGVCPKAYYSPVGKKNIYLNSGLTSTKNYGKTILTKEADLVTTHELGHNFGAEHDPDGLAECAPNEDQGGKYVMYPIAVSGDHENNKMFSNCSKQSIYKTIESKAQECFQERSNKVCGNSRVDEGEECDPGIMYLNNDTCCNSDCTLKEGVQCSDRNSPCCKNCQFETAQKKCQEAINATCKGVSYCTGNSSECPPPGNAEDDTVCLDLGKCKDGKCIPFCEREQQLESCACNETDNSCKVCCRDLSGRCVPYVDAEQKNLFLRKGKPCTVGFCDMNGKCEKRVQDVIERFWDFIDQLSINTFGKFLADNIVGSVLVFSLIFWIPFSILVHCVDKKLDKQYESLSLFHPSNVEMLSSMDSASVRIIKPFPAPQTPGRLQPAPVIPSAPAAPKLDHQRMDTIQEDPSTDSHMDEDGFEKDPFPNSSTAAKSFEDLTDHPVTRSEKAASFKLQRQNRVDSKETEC

[3] = target: T3, Matrix metalloproteinase-9 (Homo sapiens, UniProt P14780); test: Inhibition of MMP9 (unknown origin) using Mca-KLPGL-Dnp-AR as substrate at 100 uM preincubated for 30 mins followed by substrate addition measured after 1 hr by fluorescence assay relative to control
T3 sequence (P14780 whole entry): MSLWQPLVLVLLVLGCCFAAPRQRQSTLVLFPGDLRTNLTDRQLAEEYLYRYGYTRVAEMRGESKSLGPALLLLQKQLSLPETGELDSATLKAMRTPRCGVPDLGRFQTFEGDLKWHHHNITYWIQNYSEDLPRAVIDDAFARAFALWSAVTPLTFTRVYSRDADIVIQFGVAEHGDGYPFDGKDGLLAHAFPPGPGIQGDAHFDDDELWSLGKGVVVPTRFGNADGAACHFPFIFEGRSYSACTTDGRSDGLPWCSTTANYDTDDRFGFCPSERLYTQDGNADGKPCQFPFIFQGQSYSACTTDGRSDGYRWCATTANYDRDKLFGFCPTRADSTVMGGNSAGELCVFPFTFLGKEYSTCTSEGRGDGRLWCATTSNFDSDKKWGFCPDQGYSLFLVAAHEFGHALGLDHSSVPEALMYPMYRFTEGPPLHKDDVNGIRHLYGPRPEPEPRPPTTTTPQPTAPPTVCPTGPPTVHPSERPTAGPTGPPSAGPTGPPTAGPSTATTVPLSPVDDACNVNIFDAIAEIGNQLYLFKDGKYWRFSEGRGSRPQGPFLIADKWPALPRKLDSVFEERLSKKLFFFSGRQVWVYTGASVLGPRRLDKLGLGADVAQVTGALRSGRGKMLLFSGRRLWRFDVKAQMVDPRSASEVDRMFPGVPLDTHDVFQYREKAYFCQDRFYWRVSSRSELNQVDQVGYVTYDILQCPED
Method in brief: (§2)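 Inhibitor as 10-point 1:3 dilutions from 300 μM, 30 min at RT. Substrate added from a 30 μM 3× solution. Single fluorescence read (ex 324/em 393 nm) after 1 h at RT.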

A549 = test: Cytotoxicity against human A549 cells assessed as inhibition of cell viability up to 33 uM after 72 hrs by CellTiter-Glo assay; format: cell-based; details: a549, 72 h
[4] = target: T4, Matrix metalloproteinase-14 (Homo sapiens, UniProt P50281); test: Inhibition of MMP14 (unknown origin) using Mca-KLPGL-Dnp-AR as substrate at 100 uM preincubated for 30 mins followed by substrate addition measured after 1 hr by fluorescence assay relative to control
MDA-MB-231 = test: Cytotoxicity against human MDA-MB-231 cells assessed as inhibition of cell viability up to 33 uM after 72 hrs by CellTiter-Glo assay; format: cell-based; details: mda-mb-231, 72 h
HepG2 = test: Cytotoxicity against human HepG2 cells assessed as inhibition of cell viability up to 33 uM after 72 hrs by CellTiter-Glo assay; format: cell-based; details: hepg2, 72 h
[5] = target: T5, 72 kDa type IV collagenase (Homo sapiens, UniProt P08253); test: Inhibition of MMP2 (unknown origin) using Mca-KLPGL-Dnp-AR as substrate preincubated for 30 mins followed by substrate addition measured after 1 hr by fluorescence assay; method in brief: as §2
Target sequence in this assay (P08253 whole entry, the tested form may be a part): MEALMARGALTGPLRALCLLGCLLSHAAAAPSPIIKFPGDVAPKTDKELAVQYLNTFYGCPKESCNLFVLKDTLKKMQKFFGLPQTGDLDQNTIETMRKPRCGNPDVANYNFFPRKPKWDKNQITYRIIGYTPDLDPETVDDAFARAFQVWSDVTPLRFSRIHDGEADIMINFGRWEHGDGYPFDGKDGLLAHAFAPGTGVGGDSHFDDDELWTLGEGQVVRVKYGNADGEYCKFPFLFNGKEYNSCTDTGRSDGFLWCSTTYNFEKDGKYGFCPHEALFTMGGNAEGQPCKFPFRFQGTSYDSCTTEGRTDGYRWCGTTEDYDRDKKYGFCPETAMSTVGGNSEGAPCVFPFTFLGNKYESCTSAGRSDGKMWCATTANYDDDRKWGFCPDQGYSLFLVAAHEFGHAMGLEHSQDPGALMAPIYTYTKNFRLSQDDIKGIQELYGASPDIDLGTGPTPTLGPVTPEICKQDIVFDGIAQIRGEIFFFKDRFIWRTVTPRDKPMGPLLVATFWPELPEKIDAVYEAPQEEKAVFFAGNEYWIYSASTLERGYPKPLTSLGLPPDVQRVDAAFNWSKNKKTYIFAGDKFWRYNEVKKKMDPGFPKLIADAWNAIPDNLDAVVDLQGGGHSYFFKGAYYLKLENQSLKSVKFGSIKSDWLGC

[6] = target: T2, Disintegrin and metalloproteinase domain-containing protein 17; test: Inhibition of ADAM17 in HTSMC assessed as inhibition of LPS-stimulated IL-8 shedding at 10 uM preincubated for 30 mins followed by LPS challenge measured after 4 to 24 hrs by ELISA
Method in brief: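 HTSMCs stimulated with LPS for IL-8 release; compounds at 10 μM. Mean ± SEM, n = 3 from three independent experiments; one-way ANOVA with Dunnett post hoc test.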

[7] = target: T4, Matrix metalloproteinase-14; test: Inhibition of MMP14 (unknown origin) using Mca-KLPGL-Dnp-AR as substrate preincubated for 30 mins followed by substrate addition measured after 1 hr by fluorescence assay; method in brief: as §2
Neutrophil collagenase [8] = target: T6, Neutrophil collagenase (Homo sapiens, UniProt P22894); test: Inhibition of MMP8 (unknown origin) using Mca-KLPGL-Dnp-AR as substrate preincubated for 30 mins followed by substrate addition measured after 1 hr by fluorescence assay; method in brief: as §2
Target sequence in this assay (P22894 whole entry, the tested form may be a part): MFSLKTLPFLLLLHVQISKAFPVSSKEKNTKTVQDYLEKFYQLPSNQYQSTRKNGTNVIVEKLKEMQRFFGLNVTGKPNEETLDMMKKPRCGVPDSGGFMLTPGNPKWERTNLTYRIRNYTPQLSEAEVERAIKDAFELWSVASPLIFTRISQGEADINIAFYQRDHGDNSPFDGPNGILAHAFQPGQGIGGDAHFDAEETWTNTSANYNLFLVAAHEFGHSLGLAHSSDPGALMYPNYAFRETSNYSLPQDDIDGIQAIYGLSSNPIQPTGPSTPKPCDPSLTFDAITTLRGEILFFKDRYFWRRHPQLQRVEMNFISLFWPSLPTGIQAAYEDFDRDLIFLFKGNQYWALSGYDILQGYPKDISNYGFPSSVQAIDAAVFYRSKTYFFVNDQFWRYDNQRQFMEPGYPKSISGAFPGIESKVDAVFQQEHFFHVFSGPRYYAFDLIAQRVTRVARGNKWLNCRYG

[9] = target: T2, Disintegrin and metalloproteinase domain-containing protein 17; test: Inhibition of ADAM17 (unknown origin) at 100 uM preincubated for 30 mins followed by substrate addition measured every 30 mins for 2 hrs by fluorescence assay relative to control; method in brief: as §1
[10] = target: T7, Disintegrin and metalloproteinase domain-containing protein 10 (Homo sapiens) (UniProt O14672); test: Inhibition of ADAM10 in HTSMC assessed as inhibition of constitutive release of fractalkine/CX3CL1 at 10 uM preincubated for 30 mins measured after 4 to 24 hrs by ELISA
T7 sequence (whole entry): T1 sequence (O14672 whole entry)

[11] = target: T3, Matrix metalloproteinase-9; test: Inhibition of MMP9 (unknown origin) using Mca-KLPGL-Dnp-AR as substrate preincubated for 30 mins followed by substrate addition measured after 1 hr by fluorescence assay; method in brief: as §2
[12] = target: T7, Disintegrin and metalloproteinase domain-containing protein 10 (Homo sapiens); test: Inhibition of ADAM10 in human A549 cells assessed as inhibition of betacellulin shedding at 40 uM after 1 hr by ELISA; format: cell-based
Method in brief: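 A549 cells were tested for betacellulin shedding at 40 μM, with Marimastat at 10 μM as control.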

[13] = target: T7, Disintegrin and metalloproteinase domain-containing protein 10 (Homo sapiens); test: Inhibition of ADAM10 (unknown origin) at 100 uM preincubated for 30 mins followed by substrate addition measured every 30 mins for 2 hrs by fluorescence assay relative to control; method in brief: as §1
[14] = target: T2, Disintegrin and metalloproteinase domain-containing protein 17; test: Inhibition of ADAM17 in human A549 cells assessed as effect on PMA-stimulated TGFalpha shedding up to 100 uM preincubated for 1 hr followed by PMA stimulation measured after 1 hr by ELISA; format: cell-based
Method in brief: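 TGFα shedding from PMA-treated A549 cells tested up to 100 μM. Marimastat at 10 μM served as control, with a non-PMA-treated control included; soluble TGFα measured in the supernatant.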

[15] = target: T2, Disintegrin and metalloproteinase domain-containing protein 17; test: Inhibition of ADAM17 in human THP1 cells assessed as inhibition of LPS-stimulated TNFalpha cleavage at 25 uM after 1 hr by AlphaScreen assay relative to control; format: cell-based; details: THP-1
Method in brief: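 THP-1 cells grown in RPMI 1640 with 10% FBS and 0.05 mM 2-mercaptoethanol; 3000 cells per well. Compound given in 3% DMSO for 1 h, then LPS added (1 μg/mL final) and cells incubated overnight at 37 °C. TNFα detected by AlphaScreen using anti-TNFα acceptor beads and streptavidin donor beads, each step 1 h in the dark at RT.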

Neutrophil collagenase [16] = target: T6, Neutrophil collagenase; test: Inhibition of MMP8 (unknown origin) using Mca-KLPGL-Dnp-AR as substrate at 100 uM preincubated for 30 mins followed by substrate addition measured after 1 hr by fluorescence assay relative to control; method in brief: as §2
Target sequence in this assay (P22894 101-467 limits assumed): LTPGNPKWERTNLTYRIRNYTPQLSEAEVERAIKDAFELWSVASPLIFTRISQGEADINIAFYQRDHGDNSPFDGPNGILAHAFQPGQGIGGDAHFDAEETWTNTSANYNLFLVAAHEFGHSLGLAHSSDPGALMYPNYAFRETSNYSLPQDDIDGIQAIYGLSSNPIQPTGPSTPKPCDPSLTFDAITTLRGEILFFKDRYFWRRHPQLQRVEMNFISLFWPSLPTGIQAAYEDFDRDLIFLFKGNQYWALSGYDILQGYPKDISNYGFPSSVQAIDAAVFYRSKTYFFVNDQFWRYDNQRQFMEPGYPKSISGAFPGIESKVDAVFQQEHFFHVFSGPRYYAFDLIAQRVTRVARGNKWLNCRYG

[17] = Cytotoxicity against CHOK1 cells assessed as inhibition of cell viability up to 33 uM after 72 hrs by CellTiter-Glo assay; format: cell-based, Cricetulus griseus; details: chinese hamster, cho-k1, 72 h
[18] = target: T5, 72 kDa type IV collagenase; test: Inhibition of MMP2 (unknown origin) using Mca-KLPGL-Dnp-AR as substrate at 100 uM preincubated for 30 mins followed by substrate addition measured after 1 hr by fluorescence assay relative to control; method in brief: as §2
Target sequence in this assay (P08253 110-660 limits assumed): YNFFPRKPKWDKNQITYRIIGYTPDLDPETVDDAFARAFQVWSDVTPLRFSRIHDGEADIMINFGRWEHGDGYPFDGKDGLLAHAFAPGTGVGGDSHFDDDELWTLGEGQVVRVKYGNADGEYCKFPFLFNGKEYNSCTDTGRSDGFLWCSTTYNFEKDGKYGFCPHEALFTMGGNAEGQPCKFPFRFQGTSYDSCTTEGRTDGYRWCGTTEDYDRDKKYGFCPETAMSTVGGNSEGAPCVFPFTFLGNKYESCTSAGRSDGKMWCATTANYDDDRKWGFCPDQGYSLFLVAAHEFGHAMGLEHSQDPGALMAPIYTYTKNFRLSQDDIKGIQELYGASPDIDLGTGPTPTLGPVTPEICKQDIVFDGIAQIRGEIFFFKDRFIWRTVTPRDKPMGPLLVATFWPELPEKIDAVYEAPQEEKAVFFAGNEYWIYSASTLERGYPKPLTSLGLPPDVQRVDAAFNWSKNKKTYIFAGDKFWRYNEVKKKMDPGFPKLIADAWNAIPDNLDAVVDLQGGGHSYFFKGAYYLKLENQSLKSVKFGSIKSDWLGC

[19] = target: T7, Disintegrin and metalloproteinase domain-containing protein 10 (Homo sapiens); test: Inhibition of ADAM10 in HTSMC assessed as inhibition of PMA-stimulated release of CXCL16 at 10 uM preincubated for 30 mins followed by PMA challenge measured after 4 to 24 hrs by ELISA
[20] = target: T2, Disintegrin and metalloproteinase domain-containing protein 17; test: Inhibition of ADAM17 in human A549 cells assessed as inhibition of PMA-stimulated heregulin shedding at 40 uM incubated for 1 hr followed by PMA stimulation measured after 1 hr; format: cell-based
Method in brief: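 Heregulin shedding in A549 cells, with all compounds tested at 40 μM.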

Compound: CCC[C@H]1CNC(=O)C(=O)N1C[C@@H]1CCCN1C[C@H](Cc1ccc(O)cc1)N1C[C@H](Cc2ccc(O)cc2)N(CCC23CC4CC(CC(C4)C2)C3)C(=O)C1=O
IC50 [1]: > 100 µM
IC50 [2]: 5.9 µM

Compound: CCCC[C@H]1CN([C@@H](Cc2ccc(O)cc2)CN2CCC[C@H]2CN2C(=O)C(=O)NC[C@@H]2CCC)C(=O)C(=O)N1CCC12CC3CC(CC(C3)C1)C2
IC50 [1]: > 100 µM
IC50 [2]: 6.5 µM

Compound: CCC[C@H]1CNC(=O)C(=O)N1C[C@@H]1CCCN1C[C@H](Cc1ccc(O)cc1)N1C[C@H](Cc2ccc(O)cc2)N(CC2CCC2)C(=O)C1=O
IC50 [1]: > 100 µM
IC50 [2]: 94 µM

Compound: CCC[C@H]1CNC(=O)C(=O)N1C[C@@H]1CCCN1C[C@H](Cc1ccc(O)cc1)N1C[C@H](Cc2ccc(O)cc2)N(CC2CCCCC2)C(=O)C1=O
IC50 [1]: > 100 µM
IC50 [2]: 29 µM

More lines, main results first:

IC50 [1]: > 100 µM
IC50 [2]: 8.4 µM
Compound: O=C1NC[C@@H](Cc2ccc3ccccc3c2)N(C[C@@H]2CCCN2C[C@H](Cc2ccc(O)cc2)N2C[C@H](Cc3ccc4ccccc4c3)N(CCC34CC5CC(CC(C5)C3)C4)C(=O)C2=O)C1=O

IC50 [1]: > 100 µM
IC50 [2]: 8.1 µM
Compound: O=C1NC[C@@H](Cc2ccc3ccccc3c2)N(C[C@@H]2CCCN2C[C@H](Cc2ccc(O)cc2)N2C[C@H](Cc3ccc(O)cc3)N(CCC34CC5CC(CC(C5)C3)C4)C(=O)C2=O)C1=O

IC50 [1]: > 100 µM
IC50 [2]: 5.4 µM
Compound: CCC[C@H]1CNC(=O)C(=O)N1C[C@@H]1CCCN1C[C@H](Cc1ccc(O)cc1)N1C[C@@H](Cc2ccc(O)cc2)N(CCC23CC4CC(CC(C4)C2)C3)C(=O)C1=O

inhibition [3]: 0%
inhibition [4]: 0%
IC50 [5]: > 100 µM
inhibition [6]: 62%
IC50 [7]: > 100 µM
IC50 (Neutrophil collagenase [8]): > 100 µM
IC50 [1]: > 100 µM
inhibition [9]: 100%
inhibition [10]: 0%
IC50 [11]: > 100 µM
inhibition [12]: 0%
inhibition [13]: 0%
inhibition [14]: 0%
inhibition [15]: 44%
inhibition (Neutrophil collagenase [16]): 0%
inhibition [18]: 0%
IC50 [2]: 11 µM
inhibition [19]: 0%
inhibition [20]: 0%
Compound: O=C1NC[C@H](Cc2ccccc2)N(C[C@@H]2CCCN2C[C@H](Cc2ccccc2)N2C[C@H](Cc3ccc(O)cc3)N(CCC34CC5CC(CC(C5)C3)C4)C(=O)C2=O)C1=O
Activity (A549): Non-toxic
Activity (MDA-MB-231): Non-toxic
Activity (HepG2): Non-toxic
Activity [17]: Non-toxic

IC50 [1]: > 100 µM
IC50 [2]: 7.9 µM
Compound: CCC[C@H]1CNC(=O)C(=O)N1C[C@@H]1CCCN1C[C@H](Cc1ccc(O)cc1)N1C[C@@H](Cc2ccc3ccccc3c2)N(CCC23CC4CC(CC(C4)C2)C3)C(=O)C1=O
